ChEMBL document CHEMBL1255395, “Laninamivir prodrug CS-8958, a long-acting neuraminidase inhibitor, shows superior anti-influenza virus activity after a single administration” (Antimicrob Agents Chemother, 2010)
The source made the active and inactive calls. The rule behind the calls is not given here.

Tests used:
[1] = test system: Influenza A virus; test: Antimicrobial activity against Influenza A virus (A/Puerto Rico/8/34(H1N1)) infected in BALB/c mouse assessed as increase in mouse survival at 0.095 mg/kg, itn administered for 7 days before infection; assay type: functional, organism-based; parameters: dose 0.095 mg/kg; settings: A/Puerto Rico/8/1934(H1N1)
[2] = test system: Influenza A virus; test: Antimicrobial activity against Influenza A virus (A/Puerto Rico/8/34(H1N1)) infected in BALB/c mouse assessed as increase in mouse survival at 0.18 mg/kg, itn administered for 7 days before infection; assay type: functional, organism-based; parameters: dose 0.18 mg/kg; settings: A/Puerto Rico/8/1934(H1N1)
[3] = test system: Influenza A virus; test: Antimicrobial activity against Influenza A virus (A/Puerto Rico/8/34(H1N1)) infected in BALB/c mouse assessed as increase in mouse survival at 0.37 mg/kg, itn administered for 7 days before infection; assay type: functional, organism-based; parameters: dose 0.37 mg/kg; settings: A/Puerto Rico/8/1934(H1N1)
Method in brief: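 Single intranasal dose in saline (50 μl) given to anesthetized female BALB/c mice 7 days before intranasal infection with A/PR/8/34 at 500 PFU, n = 12. Survival was checked daily to day 20. Groups were compared with saline controls by Kaplan-Meier and log-rank test, with Bonferroni adjustment where needed.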

[4] = test system: Influenza A virus; test: Antimicrobial activity against Influenza A virus (A/Puerto Rico/8/34(H1N1)) infected in BALB/c mouse assessed as increase in mouse survival at 0.71 mg/kg, itn administered for 7 days before infection; assay type: functional, organism-based; parameters: dose 0.71 mg/kg; settings: A/Puerto Rico/8/1934(H1N1)
[5] = test system: Influenza A virus; test: Antimicrobial activity against Influenza A virus (A/Puerto Rico/8/34(H1N1)) infected in BALB/c mouse assessed as increase in mouse survival at 0.085 mg/kg, itn administered for 7 days before infection; assay type: functional, organism-based; parameters: dose 0.085 mg/kg; settings: A/Puerto Rico/8/1934(H1N1)
[6] = test system: Influenza A virus; test: Antimicrobial activity against Influenza A virus (A/Puerto Rico/8/34(H1N1)) infected in BALB/c mouse assessed as increase in mouse survival at 0.25 mg/kg, itn administered for 7 days before infection; assay type: functional, organism-based; parameters: dose 0.25 mg/kg; settings: A/Puerto Rico/8/1934(H1N1)
[7] = test system: Influenza A virus; test: Antimicrobial activity against Influenza A virus (A/Puerto Rico/8/34(H1N1)) infected in BALB/c mouse assessed as increase in mouse survival at 0.76 mg/kg, itn administered for 7 days before infection; assay type: functional, organism-based; parameters: dose 0.76 mg/kg; settings: A/Puerto Rico/8/1934(H1N1)
[8] = test system: Influenza B virus; test: Antimicrobial activity against Influenza B virus (B/Hong Kong/05/1972)infected in BALB/c mouse assessed as increase in mouse survival at 0.076 mg/kg, itn administered for 7 days before infection; assay type: functional, organism-based; parameters: dose 0.076 mg/kg
[9] = test system: Influenza B virus; test: Antimicrobial activity against Influenza B virus (B/Hong Kong/05/1972) infected in BALB/c mouse assessed as increase in mouse survival at 0.23 mg/kg, itn administered for 7 days before infection; assay type: functional, organism-based; parameters: dose 0.23 mg/kg
[10] = test system: Influenza B virus; test: Antimicrobial activity against Influenza B virus (B/Hong Kong/05/1972) infected in BALB/c mouse assessed as increase in mouse survival at 0.71 mg/kg, itn administered for 7 days before infection; assay type: functional, organism-based; parameters: dose 0.71 mg/kg
[11] = test system: Influenza A virus; test: Antimicrobial activity against Influenza A virus (A/Puerto Rico/8/34(H1N1)) infected in BALB/c mouse assessed as increase in mouse survival at 0.017 mg/kg, itn administered 11 hrs post infection for 5 days […] infection; assay type: functional, organism-based; parameters: dose 0.017 mg/kg; settings: A/Puerto Rico/8/1934(H1N1)
Method in brief: (§1)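 Female BALB/c mice (5–6 weeks) infected intranasally with A/PR/8/34 at 100 PFU, n = 10 per group. Each mouse got one intranasal dose at 11 hpi plus oral doses twice daily from 11 hpi to 120 hpi. Drug went by one route and saline by the other, all in saline vehicle. Survival was followed daily to day 20 and analysed by Kaplan-Meier with a log-rank test against the saline group.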

[12] = test system: Influenza A virus; test: Antimicrobial activity against Influenza A virus (A/Puerto Rico/8/34(H1N1)) infected in BALB/c mouse assessed as reduction in viral titer in lung at 0.027 mg/kg, itn after 11 hrs post infection; assay type: functional, organism-based; parameters: dose 0.027 mg/kg; settings: A/Puerto Rico/8/1934(H1N1), TDE = time-dependent effect
Method in brief: (§2)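 BALB/c mice infected intranasally with A/PR/8/34 at 30 PFU. Oral drug was given twice daily from 11 hpi with intranasal saline at 11 hpi, or a single intranasal dose at 11 hpi with oral saline on the same schedule. Lungs (n = 3) were harvested at 35, 59 and 83 hpi. Titers were measured by MDCK plaque assay, log10 PFU/lungs.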

[13] = test system: Influenza B virus; test: Antimicrobial activity against Influenza B virus (B/Malaysia/2506/2004) infected itn dosed Mustela putorius furo assessed as nasal viral titer treated after 4 hrs post infection measured after 1 day; assay type: functional, organism-based
Method in brief: (§3)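 Ferrets (600–800 g), seronegative by hemagglutination inhibition, anaesthetized with ketamine/xylazine and infected with B/Malaysia/2506/2004, 1,000 PFU/100 μl. From 4 hpi they received either a single intranasal dose (saline, 0.05 or 0.5 μmol/kg) or 25 mg/kg oral twice daily. Nasal wash titers measured by MDCK plaque assay on days 1, 2 and 3, log10 PFU/ml (n = 5). Undetectable samples entered at the lower limit of detection.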

[14] = test system: Influenza B virus; test: Antimicrobial activity against Influenza B virus (B/Malaysia/2506/2004) infected itn dosed Mustela putorius furo assessed as nasal viral titer treated after 4 hrs post infection measured after 2 days; assay type: functional, organism-based; method in brief: as §3
[15] = test system: Influenza B virus; test: Antimicrobial activity against Influenza B virus (B/Malaysia/2506/2004) infected itn dosed Mustela putorius furo assessed as nasal viral titer treated after 4 hrs post infection measured after 3 days; assay type: functional, organism-based; method in brief: as §3
[16] = test system: Influenza A virus; test: Antimicrobial activity against Influenza A virus (A/Puerto Rico/8/34(H1N1)) infected in BALB/c mouse assessed as reduction in viral titer in lung at 0.24 mg/kg, itn administered 11 hrs post infection measured after 35 hrs post infection; assay type: functional, organism-based; parameters: dose 0.24 mg/kg; settings: A/Puerto Rico/8/1934(H1N1)
Method in brief: (§4)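 BALB/c mice infected intranasally with A/PR/8/34 at 30 PFU. Intranasal dosing at 0.5 μmol/kg began at 11 hpi, either repeated twice daily or given once followed by twice-daily saline. Lungs (n = 3) were taken at 35, 59 and 83 hpi and homogenized. Titers were measured by MDCK plaque assay as log10 PFU/lungs. Two-way ANOVA and Dunnett test were applied.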

[17] = test system: Influenza A virus; test: Antimicrobial activity against Influenza A virus (A/Puerto Rico/8/34(H1N1)) infected in BALB/c mouse assessed as reduction in viral titer in lung at 0.24 mg/kg, itn administered 11 hrs post infection measured after 59 hrs post infection; assay type: functional, organism-based; parameters: dose 0.24 mg/kg; settings: A/Puerto Rico/8/1934(H1N1); method in brief: as §4
[18] = test system: Influenza A virus; test: Antimicrobial activity against Influenza A virus (A/Puerto Rico/8/34(H1N1)) infected in BALB/c mouse assessed as reduction in viral titer in lung at 0.24 mg/kg, itn administered 11 hrs post infection measured after 83 hrs post infection; assay type: functional, organism-based; parameters: dose 0.24 mg/kg; settings: A/Puerto Rico/8/1934(H1N1); method in brief: as §4
[19] = test system: Influenza A virus; test: Antimicrobial activity against oseltamivir-sensitive influenza A virus (A/Yokohama/67/2006 (H1N1)) clone 1 infected in BALB/c mouse assessed as reduction in viral titer in lung at 0.080 mg/kg, itn administered 13 hrs post infection measured after 37 hrs post infection; assay type: functional, organism-based; parameters: dose 0.08 mg/kg
Method in brief: (§5)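 Female BALB/c mice infected intranasally with A/Yokohama/67/2006 clone 1. From 13 hpi they received either a single intranasal dose (0.057 or 0.17 μmol/kg) or 1.0 or 10 mg/kg oral twice daily. Lung titers measured at 37, 61 and 85 hpi by MDCK plaque assay, log10 PFU/lungs (n = 3). Detection limit 2.4.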

[20] = test system: Influenza A virus; test: Antimicrobial activity against oseltamivir-sensitive influenza A virus (A/Yokohama/67/2006 (H1N1)) clone 1 infected in BALB/c mouse assessed as reduction in viral titer in lung at 0.080 mg/kg, itn administered 13 hrs post infection measured after 61 hrs post infection; assay type: functional, organism-based; parameters: dose 0.08 mg/kg; method in brief: as §5
[21] = test system: Influenza A virus; test: Antimicrobial activity against oseltamivir-sensitive influenza A virus (A/Yokohama/67/2006 (H1N1)) clone 1 infected in BALB/c mouse assessed as reduction in viral titer in lung at 0.080 mg/kg, itn administered post 13 hrs infection measured after 85 hrs post infection; assay type: functional, organism-based; parameters: dose 0.08 mg/kg; method in brief: as §5
[22] = test system: Influenza A virus; test: Antimicrobial activity against Influenza A virus (A/Puerto Rico/8/34(H1N1)) infected in BALB/c mouse assessed as reduction in viral titer in lung at 0.080 mg/kg, itn after 11 hrs post infection; assay type: functional, organism-based; parameters: dose 0.08 mg/kg; settings: A/Puerto Rico/8/1934(H1N1), TDE = time-dependent effect; method in brief: as §2
[23] = test system: Influenza A virus; test: Antimicrobial activity against Influenza A virus (A/Puerto Rico/8/34(H1N1)) infected in BALB/c mouse assessed as increase in mouse survival at 0.17 mg/kg, itn for 7 days post infection; assay type: functional, organism-based; parameters: dose 0.17 mg/kg; settings: A/Puerto Rico/8/1934(H1N1)
[24] = test system: Influenza A virus; test: Antimicrobial activity against Influenza A virus (A/Puerto Rico/8/34(H1N1)) infected in BALB/c mouse assessed as increase in mouse survival at 0.17 mg/kg, itn for 4 days post infection; assay type: functional, organism-based; parameters: dose 0.17 mg/kg; settings: A/Puerto Rico/8/1934(H1N1)
[25] = test system: Influenza A virus; test: Antimicrobial activity against Influenza A virus (A/Puerto Rico/8/34(H1N1)) infected in BALB/c mouse assessed as increase in mouse survival at 0.17 mg/kg, itn for 1 day post infection; assay type: functional, organism-based; parameters: dose 0.17 mg/kg; settings: A/Puerto Rico/8/1934(H1N1)
[26] = test system: Influenza A virus; test: Antimicrobial activity against Influenza A virus (A/Puerto Rico/8/34(H1N1)) infected in BALB/c mouse assessed as increase in mouse survival at 0.17 mg/kg, itn for 12 hrs post infection; assay type: functional, organism-based; parameters: dose 0.17 mg/kg; settings: A/Puerto Rico/8/1934(H1N1)
[27] = test system: Influenza A virus; test: Antimicrobial activity against Influenza A virus (A/Puerto Rico/8/34(H1N1)) infected in BALB/c mouse assessed as increase in mouse survival at 0.017 mg/kg, itn administered 11 hrs post infection for 5 days […] infection measured on day 20; assay type: functional, A/Puerto Rico/8/1934(H1N1); method in brief: as §1
[28] = test system: Influenza B virus; test: Antimicrobial activity against Influenza B virus (B/Hong Kong/05/1972) infected in BALB/c mouse assessed as increase in mouse survival at 0.23 mg/kg, itn administered for 7 days before infection measured at day 20; assay type: functional

SMILES: CCCCCCCC(=O)OC[C@@H](O)[C@@H](OC)[C@@H]1OC(C(=O)O)=C[C@H](NC(=N)N)[C@H]1NC(C)=O [LANINAMIVIR OCTANOATE]
- Activity [1]: Active
- Activity [2]: Active
- Activity [3]: Active
- Activity [4]: Active
- Activity [5]: Active
- Activity [6]: Active
- Activity [7]: Active
- Activity [8]: Active
- Activity [9]: Active
- Activity [10]: Active
- Activity [11]: Active
- Activity [12]: tde
- Activity [13]: Dose-dependent effect
- Activity [14]: Dose-dependent effect
- Activity [15]: Dose-dependent effect
- Activity [16]: Active
- Activity [17]: Active
- Activity [18]: Active
- Activity [19]: Active
- Activity [20]: Active
- Activity [21]: Active
- Activity [22]: tde
- Activity [23]: Active
- Activity [24]: Active
- Activity [25]: Active
- Activity [26]: Active
- Activity [27]: 30%
- Activity [28]: 82%
